# Screening results from PubChem BioAssay.
# Shown are actives, neighbours in structure and some others; about 5.6% of the full set was active somewhere.
# XBP1 UPR activ: activators of adaptive arm of unfolded protein response (XBP1) | CHO-XBP1 luciferase reporter, IRE1-XBP1 UPR activation, luminescence; percent of tunicamycin response, DMSO as zero | activation, % at 20 µM | 0.33% of 330,000 active | AID 463104;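 active = versus positive control, 20 µM dose yields 30% or more activation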;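 note: 100% = tunicamycin at 10 µg/mL and 0% = DMSO only wells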
#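 assay system = CHO-XBP1 luciferase reporter cells | amount = 1000 cells/well | buffer or medium = F12 plus 10% FBS | compound dosing = single point, 20 µM final compound, 1% DMSO | incubation = 16-18 h cell attachment at 37 °C, then 6 h compound exposure | detection = Steady-Glo luminescence read | controls = tunicamycin 10 µg/mL and vehicle-only wells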
# CHOP inh: inhibitors of CHOP induction in ER stress response; CHO-K1 CHOP-promoter luciferase, tunicamycin-induced, 15-18 h; inhibition, % at 10 µM; 3.8% of 220,000 active; AID 2732;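 active = compounds that reduced the stress-induced luciferase reporter signal by more than about 70% of percent inhibition, limit read from the data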;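 note: 0% = tunicamycin plus vehicle and 100% = wells without tunicamycin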
# aDG glyco up: alpha-DG glycosylation activation; Pro5-aDG cells, alpha-DG glycosylation AlphaScreen (IIH6); 0% Pro5, 100% B10-LARGE cell signal; activation, % at 10 µM; 0.22% of 360,000 active;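 active = activation of at least 8% versus controls, or a plate z-score of at least 8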;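 note: Pro5 are CHO cells carrying HIG-tagged alpha-DG that lacks glycosylation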
# UPR CHOP act: activators of apoptotic arm of unfolded protein response (CHOP) | CHO-CHOP luciferase reporter, UPR activation, luminescence; percent of tunicamycin response over DMSO baseline | activation, % at 10 µM | 0.34% of 330,000 active;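 active = at 10 µM dose, activation of 40% or more, normalized to positive control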;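 note: 100% = tunicamycin at 10 µg/mL and 0% = DMSO alone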
#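 Assay system: CHO-CHOP cells, stable luciferase reporter of PERK-eIF2a-CHOP signalling / Buffer or medium: F12 plus 10% serum / Compound dosing: one dose, 10 µM in 0.5% DMSO / Times: 6 h compound treatment, 37 °C / Technique: luciferase luminescence / Read-out: % reporter activation, DMSO baseline versus tunicamycin full activation / Benchmarks: tunicamycin and DMSO controls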
# MPTP inh: inhibitors of mitochondrial permeability transition pore; AID 602449; inhibition, % at 10 µM; isolated mouse mitochondria, Ca2+ swelling absorbance, 30 min; 1.4% of 360,000 active;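 active = inhibition of 50% or more, scaled per plate between neutral and stimulator controls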;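 note: 0% = DMSO wells given calcium and 100% = 1 mM EGTA wells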
# NR3A LBD binder: modulates the human NR3A ligand-binding domain; NR3A LBD differential scanning fluorimetry, Tm shift; 0% = protein alone, 100% = glycine-bound protein; Tm shift relative to glycine control, % at 25 µM; 2.5% of 340,000 active; AID 1259313;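 active = melting temperature shift of at least 10% of the positive control shift, at one fixed dose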
# MPTP counter: Rhodamine 123 counter-screen of mitochondrial pore hits; shares compounds with MPTP inh; isolated mitochondria, membrane potential, Rhodamine 123 fluorescence; inhibition, % at 10 µM; 78% of 5,000 active; AID 624504; in the data active = inhibition above about 22%;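 note: 0% = DMSO vehicle and 100% = positive control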
# MPTP abs DR: dose response confirmation of mitochondrial permeability transition pore inhibitors; 58% of 780 active; shares compounds with MPTP inh; isolated mitochondria swelling, absorbance; AID 651561; IC50, µM; in the data active = IC50 below about 20 µM
# MPTP counter DR: counter-screen for mitochondrial permeability transition pore inhibitors, dose response; IC50, µM; isolated mitochondria counterscreen, fluorescence read-out; 49% of 780 active; shares compounds with MPTP inh; in the data active = IC50 below about 80 µM
# * = called active by the depositor; i = inactive; . = not tested or not shown.
SMILES,XBP1 UPR activ,CHOP inh,aDG glyco up,UPR CHOP act,MPTP inh,NR3A LBD binder,MPTP counter,others
Cc1ccc(/C=C2\SC(=S)N(CCC(=O)NNC(=O)c3cccnc3)C2=O)cc1,1,37,0,4,65*,10,59*,
NS(=O)(=O)c1ccc(NC(=S)N2CCN(c3cccc(Cl)c3)CC2)cc1,-2,33,1,-2,3,1,.,
COc1ccc(NC(=O)Nc2nnc(-c3cccs3)s2)cc1,1,88*,0,4,69*,16*,69*,
COc1ccc(-c2n[nH]c(C(F)(F)F)c2-c2cc3ccccc3o2)c(O)c1,1,105*,0,-1,55*,15*,60*,
Cc1csc(=O)n1CC(=O)Nc1ccc(Cl)c(Cl)c1,-3,.,0,1,3,-1,.,
CCOC(=O)c1c(NC(=O)CSc2n[nH]c(-c3ccco3)n2)sc(C)c1C,2,33,0,-1,14,-10,.,
CCCN(C(=O)COC(=O)c1[nH]c(C)c(C(=O)OC)c1C)c1c(N)n(Cc2ccccc2)c(=O)[nH]c1=O,-3,.,0,0,60*,0,-19,MPTP abs DR=>100;MPTP counter DR=>80
N#C/C(=C\c1ccc[nH]1)C(=O)N1CCCCC1,1,2,0,2,0,-1,.,
Cc1cc2cc(CN(Cc3ccco3)C(=O)NCc3ccccc3)c(=O)[nH]c2cc1C,-4,44,0,-3,0,0,.,
CC1Sc2ccc(S(=O)(=O)N3CCC(C(=O)NCC(C)c4ccccc4)CC3)cc2NC1=O (stereo unspecified),-5,.,0,0,9,-3,.,
CC(C)c1ccc(C(C)NC(=S)NC2CCCCC2)cc1 (stereo unspecified),-3,.,2,1,28,-1,.,
CC(Cc1cccs1)NC(=O)Nc1ccc(Cl)c(Cl)c1 (stereo unspecified),-1,49,0,4,96*,8,94*,
CC(=O)N1CCN(c2nc3ccc([N+](=O)[O-])cc3s2)CC1,-2,.,0,-1,-1,0,.,
COc1cccc(CN2CCNC(=O)C2CC(=O)NCCCN2CCCC2=O)c1 (stereo unspecified),-2,.,0,0,-1,0,.,
O=C(/C=C/c1ccc(Cl)c([N+](=O)[O-])c1)Nc1ccc(N2CCCC2)c(Cl)c1,9,96*,0,5,76*,17*,40*,
COc1ccc(-c2ccc(C(=O)NCc3cccs3)c3occc23)c(C)c1,.,.,1,.,0,.,.,
O=C(Nc1ccc(Cl)c(Cl)c1)Nc1nccs1,3,79*,0,2,87*,37*,68*,
Cc1cc(OCC(=O)Nc2ccncc2)cc(C)c1Br,1,30,0,4,91*,-3,97*,
CCOC(=O)C1CCN(C(=O)COC(=O)c2nn(C)c(=O)c3ccccc23)CC1,-1,.,0,0,0,-1,.,
Cn1c(=O)c2c(nc(SCCCC#N)n2Cc2c(F)cccc2Cl)n(C)c1=O,2,-7,0,-1,-3,0,.,
Cc1nn(C(C)(C)C)c(C)c1/C=N/OC(=O)Nc1ccc(Cl)c(Cl)c1,-10,65,0,-10,73*,9,76*,
O=C(COc1ccc(C(=O)c2ccccc2)cc1)NC1CCCCCC1,2,45,2,1,53*,1,31*,
Cc1ccc(-n2c(Cc3cccs3)nnc2SCC(=O)Nc2ccc(S(N)(=O)=O)cc2)cc1,1,22,0,-1,0,-1,.,
CCOC(=O)c1c(-c2ccccc2)csc1NC(=O)CSc1nnc(C)s1,0,46,0,-1,67*,-1,46*,
CN1C(=O)C(N=Nc2ccc([N+](=O)[O-])cc2)SC1=S (stereo unspecified),.,.,0,.,112*,-12,69*,
SMILES,XBP1 UPR activ,CHOP inh,aDG glyco up,UPR CHOP act,MPTP inh,NR3A LBD binder,MPTP counter,others
CC(=O)Nc1ccc(S(=O)(=O)Nc2ccccc2C(=O)N2CCCCCC2)cc1,-4,.,0,0,-2,1,.,
Cc1oc(-c2ccccc2Cl)nc1CS(=O)CC(=O)NCc1ccc2c(c1)OCO2 (stereo unspecified),-4,.,0,0,17,1,.,
CC(C)C1O/C(=N/C(=O)Nc2ccc(Cl)c(Cl)c2)NC1=O (stereo unspecified),3,61,0,1,93*,-6,92*,
CN=c1scc(-c2ccc([N+](=O)[O-])cc2)n1/N=C/c1ccco1,0,2,0,4,9,-2,.,
C=C(C)Cn1c2ccc(NC(=O)CCOCC)cc2c(=O)n1C,.,.,0,.,-1,.,.,
O=C(Nc1ccncc1)Nc1ccc(Cl)cc1Cl,0,.,0,-1,51*,2,104*,
Cc1cccc(C(=O)OCC(=O)NCCN2C(=O)CSC2=O)c1[N+](=O)[O-],0,.,0,-1,-1,-2,.,
C=CCn1c(SCC(=O)NCC2CCCO2)nc2scc(-c3ccco3)c2c1=O (stereo unspecified),0,41,0,2,0,0,.,
O=C(NNC(=S)Nc1cccc2ccccc12)c1cccc(Br)c1,-1,17,0,-3,68*,4,87*,
O=[N+]([O-])c1ccc(-c2nc3ccc([N+](=O)[O-])cc3[nH]2)cc1,4,50,1,3,105*,-2,92*,
Cc1cccc(NC(=O)Cn2cc(C(=O)C3CC3)c3ccccc32)c1C,-3,.,0,-1,56*,-2,51*,
CC(=O)Nc1ccc(S(=O)(=O)Nc2nc3cc4c(cc3nc2Cl)OCCO4)cc1,-1,-1,0,2,-1,1,.,
COc1cccc(C(=O)OCC(=O)N2CCc3ccccc3C2)c1OC,0,.,0,0,0,1,.,
Cc1ccc(NC(=O)c2ccc(OC(F)(F)F)cc2)cc1S(=O)(=O)N(C)C,1,40,2,4,78*,-3,86*,
CN(C)c1cc2c3ccccc3n(C)c2cc1N,.,.,0,.,-1,-1,.,
N/C(=N\N=C/c1ccc(Br)cc1)N/N=C\c1ccc(Br)cc1,-3,-4,0,1,59*,28*,-6,MPTP abs DR=i;MPTP counter DR=37*
